The results in this text go back to ChEMBL document CHEMBL1148489, “Synthesis and structure-activity relationships of 1-arylmethyl-5-aryl-6-methyluracils as potent gonadotropin-releasing hormone receptor antagonists” (J Med Chem, 2004).

Data set [1] addresses T1, Gonadotropin-releasing hormone receptor (Homo sapiens, UniProt P30968).
T1 sequence (P30968 whole entry): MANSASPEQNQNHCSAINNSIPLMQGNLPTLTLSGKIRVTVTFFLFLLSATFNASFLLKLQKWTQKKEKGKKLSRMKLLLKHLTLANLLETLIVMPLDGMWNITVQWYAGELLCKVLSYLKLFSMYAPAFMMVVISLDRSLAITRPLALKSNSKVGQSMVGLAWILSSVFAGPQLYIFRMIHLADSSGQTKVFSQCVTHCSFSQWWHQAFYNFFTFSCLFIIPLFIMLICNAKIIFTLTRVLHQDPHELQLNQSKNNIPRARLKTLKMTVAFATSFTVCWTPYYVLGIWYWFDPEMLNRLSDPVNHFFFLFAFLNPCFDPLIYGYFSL
Nature of the data set: Binding affinity evaluated by the ability to inhibit des-Gly10[125I]Tyr5,D-Leu6,NMeLeu7,Pro9-NEt]- Gonadotropin-releasing hormone binding to cloned human Gonadotropin-releasing hormone receptor expressed in HEK293 cells. It is filed as cell-based.

Data set [2] addresses T1, Gonadotropin-releasing hormone receptor. The data set can be described thus: In vitro inhibition of [Ca2+] influx in RBL cells expressing Gonadotropin-releasing hormone receptor. Type of data set: functional, cell-based. Put shortly: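 RBL cells stably expressing full-length human GnRH receptor, attached overnight and loaded with 2 μM Fluo-4 for 1 h at 37 °C. Cells washed, then preincubated 1 min with increasing compound before 5 nM GnRH stimulation. Ca2+ flux read as fluorescence on FLIPR; IC50 derived.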

In data set [3] the target is T2, Gonadotropin-releasing hormone receptor (Rattus norvegicus, UniProt P30969).
T2 sequence (P30969 whole entry): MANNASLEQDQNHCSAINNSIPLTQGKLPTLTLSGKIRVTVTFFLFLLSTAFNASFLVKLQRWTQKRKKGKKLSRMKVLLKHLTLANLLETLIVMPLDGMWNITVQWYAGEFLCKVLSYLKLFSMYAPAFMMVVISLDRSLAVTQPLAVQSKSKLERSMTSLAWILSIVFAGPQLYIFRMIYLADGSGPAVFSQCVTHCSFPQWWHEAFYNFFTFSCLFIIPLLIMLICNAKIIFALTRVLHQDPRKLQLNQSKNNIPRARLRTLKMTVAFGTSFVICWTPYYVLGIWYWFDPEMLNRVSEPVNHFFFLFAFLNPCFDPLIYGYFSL
Nature of the data set: In vivo inhibition of rat Gonadotropin-releasing hormone receptor. It is filed as organism-based.

The nature of data set [4]: Half life was determined. Type of data set: ADME, organism-based. Particulars: mouse, in vivo. The procedure, abridged: (§1)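 Terminal blood at preset times, composite sampling, plus hepatic portal vein samples under isoflurane. Plasma flash-frozen; LLOQ 5 ng/mL. Parameters from a noncompartmental model.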
Data set [5] in a line: Oral bioavailability in mouse. Type of data set: ADME, organism-based. Particulars: in vivo. The procedure, abridged:
as §1

Another data set concerns Mus musculus. Nature of the data set: AUC value was determined after oral administration. It is filed as ADME, organism-based, Plasma. Particulars: in vivo. Put shortly: as §1
Data set [6] can be described thus: Clearance value was determined. Particulars: mouse, in vivo. It is filed as ADME, organism-based. Put shortly: as §1
The target of data set [7] is T2, Gonadotropin-releasing hormone receptor. The data set can be described thus: In vivo inhibition of rat Gonadotropin releasing hormone receptor. It is filed as organism-based.

In turn, `Cc1c(-c2ccccc2F)c(=O)n(CCN(C)CCc2ccccn2)c(=O)n1Cc1c(F)cccc1F` yielded a Ki in data set [1] of 81 nM. In data set [1], `Cc1ccc(-c2c(C)n(Cc3c(F)cccc3F)c(=O)n(CCN(C)CCc3ccccn3)c2=O)cc1` had a Ki of 220 nM. Take `Cc1c(-c2ccc3oc4ccccc4c3c2)c(=O)n(CCN(C)CCc2ccccn2)c(=O)n1Cc1c(F)cccc1F`: the Ki in data set [1] is 170 nM. With `Cc1c(-c2cccc(C(C)C)c2)c(=O)n(CCN(C)CCc2ccccn2)c(=O)n1Cc1c(F)cccc1F`, in data set [1], the Ki was 240 nM.

The molecule `COc1cccc(-c2c(C)n(Cc3c(F)cccc3F)c(=O)n(C[C@H](C)NCc3sccc3C)c2=O)c1F` had an IC50 in data set [2] of 4 nM. The Ki in data set [1] is 4 nM; in data set [3] it was 3200 nM. As for `CCC(CC)N[C@@H](C)Cn1c(=O)c(-c2cccc(OC)c2F)c(C)n(Cc2c(F)cccc2F)c1=O`, the half-life in data set [4] is 54 min. The bioavailability in data set [5] came out at 8.2%. Moreover, the AUC with Mus musculus is 110 ng·h/mL. Moreover, in data set [6], the clearance turned out to be 129 mL/min/kg. Regarding `COCc1ccc(-c2c(C)n(Cc3c(F)cccc3F)c(=O)n(CCN(C)CCc3ccccn3)c2=O)cc1`, affinity in data set [1] was put at a Ki of 1400 nM. In data set [1], `Cc1c(-c2cccc(F)c2)c(=O)n(CCN(C)CCc2ccccn2)c(=O)n1Cc1c(F)cccc1F` displayed a Ki of 1200 nM. Turning to `CCOc1ccc(-c2c(C)n(Cc3c(F)cccc3F)c(=O)n(CCN(C)CCc3ccccn3)c2=O)cc1`, the affinity in data set [1], expressed as Ki, was 680 nM. For the molecule `COc1cccc(-c2c(C)n(Cc3c(F)cccc3F)c(=O)n(CCN(C)CCc3ccccn3)c2=O)c1`, the half-life in data set [4] is 24 min. For the same molecule, the bioavailability in data set [5] was determined as 1.6%. The AUC in the data set with Mus musculus was determined as 23 ng·h/mL. Also, in data set [6], the clearance worked out at 120 mL/min/kg. On to `Cc1c(-c2ccc(C(C)C)cc2)c(=O)n(CCN(C)CCc2ccccn2)c(=O)n1Cc1c(F)cccc1F`, for which the Ki in data set [1] came out at 110 nM. In the case of `COCc1cccc(-c2c(C)n(Cc3c(F)cccc3F)c(=O)n(CCN(C)CCc3ccccn3)c2=O)c1`, in data set [1], the Ki stood at 1500 nM. Molecule `C=Cc1ccc(-c2c(C)n(Cc3c(F)cccc3F)c(=O)n(CCN(C)CCc3ccccn3)c2=O)cc1` came in with a Ki in data set [1] of 340 nM. With `COc1cccc(-c2c(C)n(Cc3c(F)cccc3F)c(=O)n(C[C@@H](C)NCc3nccs3)c2=O)c1F`, in data set [4], the half-life was 78 min. The molecule also yielded an IC50 in data set [2] of 6.1 nM. The Ki in data set [1] amounted to 13 nM; in data set [7], 10000 nM. The bioavailability in data set [5] was determined as 6%. This molecule returned an AUC in the data set on Mus musculus of 104 ng·h/mL. In addition, the clearance in data set [6] came to 97.3 mL/min/kg.

With `Cc1c(-c2ccc3ccccc3c2)c(=O)n(CCN(C)CCc2ccccn2)c(=O)n1Cc1c(F)cccc1F`, the Ki in data set [1] came out at 460 nM.

For `COc1cccc(-c2c(C)n(Cc3c(F)cccc3F)c(=O)n([C@H](C)CNCc3ccccc3C)c2=O)c1F`, affinity in data set [1] was put at a Ki of 7 nM. `COc1cccc(-c2c(C)n(Cc3c(F)cccc3F)c(=O)n(CCN(C)CCc3ccccn3)c2=O)c1F` yielded a Ki in data set [1] of 3 nM. `CCc1ccc(CN[C@@H](C)Cn2c(=O)c(-c3cccc(OC)c3F)c(C)n(Cc3c(F)cccc3F)c2=O)o1` registered an IC50 in data set [2] of 27 nM. Moreover, the Ki was 15 nM in data set [1] and 4900 nM in data set [3]. The molecule `COc1ccc(-c2c(C)n(Cc3c(F)cccc3F)c(=O)n(CCN(C)CCc3ccccn3)c2=O)cc1OC` registered a Ki in data set [1] of 4800 nM. As to `COc1cccc(-c2c(C)n(Cc3c(F)cccc3F)c(=O)n(C[C@H](C)NC3CCCC3)c2=O)c1F`, the half-life in data set [4] is 36 min. This molecule gave a bioavailability in data set [5] of 2.2%. The AUC in the data set with Mus musculus is 57 ng·h/mL. Also, the clearance in data set [6] came out at 70.7 mL/min/kg.

Molecule `COc1cc(-c2c(C)n(Cc3c(F)cccc3F)c(=O)n(CCN(C)CCc3ccccn3)c2=O)cc(OC)c1OC` came in with a Ki in data set [1] of 10800 nM. The same measure, in the same setting: the figure for `Cc1c(-c2ccc3c(c2)OC(F)(F)O3)c(=O)n(CCN(C)CCc2ccccn2)c(=O)n1Cc1c(F)cccc1F` is 470 nM; for `CSc1ccc(-c2c(C)n(Cc3c(F)cccc3F)c(=O)n(CCN(C)CCc3ccccn3)c2=O)cc1` it is 120 nM. Regarding `COc1cccc(-c2c(C)n(Cc3c(F)cccc3F)c(=O)n(C[C@H](C)NCc3ccccc3)c2=O)c1F`, it took 38 nM to reach half-maximal inhibition in data set [2] (IC50). Besides, the results for the inhibitory constant (Ki) in data set [1] and in data set [3] were 25 nM and 25000 nM, respectively. In data set [1], `Cc1c(-c2cccc(Cl)c2)c(=O)n(CCN(C)CCc2ccccn2)c(=O)n1Cc1c(F)cccc1F` showed a Ki of 370 nM.
